Legend:
Type in all cases: ADME, organism-based
[1] = Half life in iv/po dosed Sprague-Dawley rat; details: in vivo
Outline: (§1)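 Male Sprague-Dawley rats dosed by intravenous and by oral routes. Pharmacokinetic parameters are derived from these studies.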

[2] = Plasma clearance in iv/po dosed Sprague-Dawley rat; outline: as §1
[3] = Volume of distribution at steady state in iv/po dosed Sprague-Dawley rat; details: in vivo, read-out: Vdss; outline: as §1
[4] = Oral bioavailability in Sprague-Dawley rat; details: in vivo; outline: as §1

Structure (SMILES)	half-life [1] [h]	clearance [2] [mL/min/kg]	Vd [3] [L/kg]	bioavailability [4] [%]
CN(C)[C@@H]1CCc2cc(N3CC[C@H](NS(=O)(=O)c4ccc5cc(Cl)ccc5c4)C3=O)ccc21	3.4	7.6	1.7	27
O=C1[C@@H](NS(=O)(=O)c2ccc3cc(Cl)ccc3c2)CCN1c1ccc([C@@H]2CCCN2)cc1F	7.5	2.8	1.7	38
O=C1[C@@H](NS(=O)(=O)c2ccc3cc(Cl)ccc3c2)CCN1c1ccc([C@H]2CCCN2)cc1F	10.2	2.6	1.9	25
CN(C)[C@H]1CCc2cc(N3CC[C@H](NS(=O)(=O)c4ccc5cc(Cl)ccc5c4)C3=O)ccc21	4.4	6	2	61
CN[C@@H](C)c1ccc(N2CC[C@H](NS(=O)(=O)c3ccc4cc(Cl)ccc4c3)C2=O)c(F)c1				> 10
CN(C)C1CCc2cc(N3CC[C@H](NS(=O)(=O)/C=C/c4ccc(Cl)s4)C3=O)ccc21 (mixture of isomers)	1.7	9.5	1.1	57
CNC1CCc2cc(N3CC[C@H](NS(=O)(=O)/C=C/c4ccc(Cl)s4)C3=O)ccc21 (mixture of isomers)	5.4	2.2	0.9	
CNC1CCc2cc(N3CC[C@H](NS(=O)(=O)c4ccc5cc(Cl)ccc5c4)C3=O)ccc21 (mixture of isomers)	12.4	2.5	2.4	25
CN1CCCC1c1ccc(N2CC[C@H](NS(=O)(=O)/C=C/c3ccc(Cl)s3)C2=O)c(F)c1 (mixture of isomers)	1.4	11	0.8	41
O=C1[C@@H](NS(=O)(=O)/C=C/c2ccc(Cl)s2)CCN1c1ccc(C2CCCN2)cc1F (mixture of isomers)	3.4	2.8	0.7	52
O=C1[C@@H](NS(=O)(=O)c2ccc3cc(Cl)ccc3c2)CCN1c1ccc(C2CCCN2)cc1F (mixture of isomers)	9	2.7	1.9	24
O=C1[C@@H](NS(=O)(=O)c2ccc3c(Cl)c[nH]c3c2)CCN1c1ccc(C2CCCN2)cc1F (mixture of isomers)	11	1.3	0.8	< 1
